# The list is not random: actives were taken first. Their share in the collection is about 4.7%.
# RGS4 act = RGS4 potentiation or activation; B-score at 10 µM; AID 463111; HEK293 M3R/inducible RGS4, carbachol calcium flux Fluo4; hits give low values; actives 0.92% (n = 310,000);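 active = B-score of the integrated calcium signal more than 4 SD below the library mean, with starting fluorescence not abnormally high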;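 also: negative B-score means reduced calcium response which marks RGS4 activation or potentiation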
#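 test system = HEK293 cells with stable M3R and inducible RGS4 | schedule = recording 10 s baseline at 1 Hz, 100 s post-agonist | technique = Fluo4-AM (2 µM) calcium-flux fluorescence, kinetic read | measure = Agonist-evoked peak-minus-minimum fluorescence over baseline, integrated ratio, B score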
# MrgX1 agonist = activates human MrgX1 receptor signaling; MrgX1-HEK293 cells, Fluo-4 calcium fluorescence, agonist mode; hits give high values; AID 588627; actives 0.44% (n = 310,000); B-score at 10 µM; Q96LB2;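 active = calcium response B-score plate-corrected fluorescence ratio at least 3 library SD, with starting fluorescence B-score inside 5 SD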
# Target sequence (Q96LB2 whole entry, looked up): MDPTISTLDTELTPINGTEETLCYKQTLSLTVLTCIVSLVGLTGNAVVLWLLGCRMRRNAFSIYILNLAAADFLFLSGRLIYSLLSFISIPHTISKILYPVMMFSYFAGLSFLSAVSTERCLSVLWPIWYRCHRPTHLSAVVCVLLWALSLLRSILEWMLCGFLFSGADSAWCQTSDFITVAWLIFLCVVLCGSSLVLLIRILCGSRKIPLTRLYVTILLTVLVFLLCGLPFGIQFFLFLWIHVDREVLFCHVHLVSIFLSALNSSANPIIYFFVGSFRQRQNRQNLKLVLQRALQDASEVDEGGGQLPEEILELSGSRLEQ
#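 Assay system: MrgX1-expressing HEK293 cells / Amount: fifteen thousand cells per well / Doses: test compound in the initial addition of three / Timing: cells plated overnight, dye loaded 0.5 h 37 °C, 0.5 h room temperature / Technique: kinetic calcium dye fluorescence, Fluo-4 NW / Control set: positive and negative controls per plate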
# MrgX1 antag = blocks BAM8-22 activation of human MrgX1 receptor | MRGX1-HEK293 calcium flux, Fluo-4, BAM8-22 antagonism; hits give low values | actives 1.3% (n = 310,000) | B-score at 10 µM | Q96LB2;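 active = calcium-response B-score plate-corrected more than 3 library SD below zero, starting fluorescence within 5 deviations, no agonist response on first addition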;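 also: peak minus trough fluorescence over baseline after final BAM8-22 challenge near maximal dose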
# MrgX1 allo act = human MrgX1 positive allosteric modulation, primary screen | Q96LB2 | actives 0.63% (n = 310,000) | MrgX1-HEK293, Fluo-4 calcium flux, FDSS; hits give high values | B-score at 10 µM;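 active = plate-corrected calcium response at least 3 library SD above typical, normal starting fluorescence, not activating the receptor alone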;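 also: compound read alongside a low EC10 to EC30 dose of BAM8-22 agonist; peak minus trough fluorescence over baseline measured at the second addition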
# KCC2 mod = modulators of human KCC2 chloride dependent transport | KCC2 cells, thallium flux FluoZin-2 fluorescence | B-score of Tl+ flux slope (higher = more flux/activation; lower = inhibition) at 10 µM | actives 2.2% (n = 190,000);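 active = thallium flux slope and its plate-corrected score both differing from the plate sample mean at a set confidence after two filtering rounds, in either direction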;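 also: slope of fluorescence scaled to starting intensity during 10 to 20 s after thallium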
# RGS4 inh = inhibitors of human RGS4; actives 0.45% (n = 310,000); B-score at 10 µM; HEK293 M3R/RGS4 inducible, Fluo-4 calcium flux; hits give high values; triggered by carbachol at its EC20; P49798;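 active = B-score, a plate-corrected calcium signal, over three deviations above library mean, with baseline fluorescence within five deviations of library mean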;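 also: RGS4 expression induced by doxycycline in cells with stable M3 receptor; B-score is computed from the integrated fluorescence ratio over baseline after carbachol; higher B-score means a larger calcium signal and so more RGS4 inhibition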
# Target sequence (P49798 whole entry, looked up): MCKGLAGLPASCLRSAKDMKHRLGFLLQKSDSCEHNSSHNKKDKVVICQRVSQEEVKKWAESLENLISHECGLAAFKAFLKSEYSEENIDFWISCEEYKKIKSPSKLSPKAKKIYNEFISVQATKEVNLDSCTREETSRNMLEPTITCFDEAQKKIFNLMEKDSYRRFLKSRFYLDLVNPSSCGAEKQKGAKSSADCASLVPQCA
# MrgX1 antag conf = confirmation of human MrgX1 receptor antagonists. shares compounds with MrgX1 antag. MrgX1-HEK293, BAM8-22 calcium flux, Fluo-4; hits give low values. remaining BAM8-22 calcium response % of control (hits give low values), % at 10 µM. actives 19% (n = 2,300);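 active = remaining agonist calcium response no higher than 100% minus 3 SD of agonist-only control wells, with starting fluorescence near control levels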;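 also: agonist BAM8-22 given at a near maximal EC90 to ECmax level; peak minus minimum fluorescence divided by baseline after agonist addition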
# HEK293 Ca flux = MrgX1 antagonist counter-screen hit in parental HEK293 cells; Fluo-4 calcium fluorescence, FDSS; shares compounds with MrgX1 antag; actives 2% (n = 4,000); fluorescence ratio F(max-min)/F0 at 10 µM;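 active = duplicate-averaged calcium fluorescence ratio at least three times the standard deviation of buffer wells, a nonspecific response in parental cells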
# HEK293 Ca counter = MrgX1 allosteric activator counter-screen hit in parental HEK293 cells; shares compounds with MrgX1 antag; parental HEK293 calcium flux, Fluo-4 fluorescence ratio; hits give high values; fluorescence ratio F(max-min)/F0 at 10 µM; actives 0.4% (n = 4,000);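 active = calcium fluorescence ratio, averaged over duplicates, at least 3 SD of the buffer-well ratio, meaning a nonspecific response in receptor-free cells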;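 also: untransfected parental HEK293 lacking MrgX1 used as counterscreen for MrgX1 allosteric activators; fluorescence change taken during the second addition on a kinetic imager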
# HEK293 Ca cntr2 = MrgX1 activator counter-screen hit in parental HEK293 cells | shares compounds with MrgX1 antag | Fluo-4 calcium fluorescence (FDSS); hits give high values | fluorescence ratio F(max-min)/F0 at 10 µM | actives 8.7% (n = 4,000) | AID 624115;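 active = calcium fluorescence ratio at least three times the spread of buffer wells, meaning a non-specific response in parental cells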
# The depositor's hits bear a star; i = inactive; / = no result given.
SMILES,RGS4 act,MrgX1 agonist,MrgX1 antag,MrgX1 allo act,KCC2 mod,RGS4 inh,MrgX1 antag conf,HEK293 Ca flux,HEK293 Ca counter,HEK293 Ca cntr2
C#CCOCCOCCOCCNc1nc(N2CCN(C(=O)Cn3cc(CCCCN)nn3)CC2)nc(N2CCN(C(=O)Cn3cc(CCCN=C(N)N)nn3)CC2)n1,/,i,i,i,/,/,/,/,/,/
Cc1c(Cl)cccc1NC(=S)NCCCN(C)C,i,i,-5.5*,i,1.5,i,i,i,i,i
CCN(CC(=O)NCc1ccc(F)cc1)C(=O)CN1CCN(c2ccc(OC)cc2)CC1,i,i,i,i,/,i,/,/,/,/
COc1ccc(CCNC(=O)Cc2ccc(NC3=NC4CS(=O)(=O)CC4S3)cc2)c(OC)c1 (centres undefined),i,i,i,i,/,i,/,/,/,/
COc1cccc(NC(=O)C(OC(=O)c2cnc(C)cn2)c2ccccc2)c1 (centres undefined),i,i,-6.2*,i,/,i,i,i,i,i
CC(Sc1nnc(-c2ccco2)o1)C(=O)NCCC1=CCCCC1 (centres undefined),i,i,i,i,-1.3,i,/,/,/,/
COc1cc(C=Nc2ccccc2C(=O)Nc2ccccc2)cc(OC)c1OC,i,i,-5.5*,i,1.4,i,i,i,i,i
CC1Sc2ccc(S(=O)(=O)N3CCC(C(=O)Nc4cccc(Cl)c4)CC3)cc2NC1=O (centres undefined),i,i,i,i,/,i,/,/,/,/
CCOc1cc(/C=C2/C(=N)N3OC(C)=CC3=NC2=O)ccc1OC(=O)c1ccco1,i,i,i,i,0.27,i,/,/,/,/
Cc1cccc(OCC(=O)Nc2ccc(CN3CCOCC3)cc2)c1C,i,i,-6.7*,i,/,i,i,i,i,i
CNC(=O)c1ccccc1-c1ccccc1,i,i,-5.3*,i,0.0022,i,i,i,i,i
COc1ccc(-c2nc3c(c4nnc(SC(C)C(=O)Nc5ccccc5)n24)COC(C)(C)C3)cc1 (centres undefined),i,i,-6.5*,i,0.37,i,i,i,i,i
CC(C)(C)c1csc(NC(=O)c2ccncc2)n1,i,i,-7*,i,0.054,i,i,i,i,i
O=C(NC1=NCCS1)c1cc(-c2cccc(Br)c2)nc2ccccc12,i,i,i,i,0.86,i,/,/,/,/
Oc1ccc(/C=N/NC(=S)NC2CC3CCC2C3)cc1 (centres undefined),i,i,i,i,0.44,i,/,/,/,/
CC1(C)CC(=O)C2=C(C1)N(c1ccc(F)cc1)C(=O)CC2c1ccsc1 (centres undefined),i,i,-5.1*,i,-0.98,i,i,i,i,i
Cn1nccc1C(=O)NC1CCCc2c1cnn2-c1ccc(C(C)(C)C)cc1 (centres undefined),i,i,i,i,/,i,/,/,/,/
COc1ccc(NC(=O)CN(C)C(=O)CSc2ccc3c(c2)OCCO3)cc1,i,i,-5.2*,i,/,i,i,i,i,i
CCOC(=O)C1CCCN(S(=O)(=O)c2cc3c4c(c2)CCN4C(=O)CC3)C1 (centres undefined),i,i,-4.8*,i,/,i,i,i,i,i
Cc1ccc(-n2nc3cc(C)c(N)cc3n2)cc1,i,i,i,i,0.12,i,/,/,/,/

# Screens from PubChem.
